# Measured values from ChEMBL document CHEMBL1125201, “C-glycosidic analogues of lipid A and lipid X: synthesis and biological activities” (J Med Chem, 1991).
# How the values were obtained:
# [1] = Compound was evaluated for lethal dose after intravenous administration; format: toxicity, organism-based; conditions: mouse, in vivo
# In short: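 Mice (C57BL/6, groups of six) given serial dilutions of compound iv via tail vein in pyrogen-free saline, with galactosamine 400 mg/kg ip given at the same time to sensitize to endotoxin; lethal toxicity recorded as LD50.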
# Pseudomonas aeruginosa = test: Compound was evaluated for effective dose required for the nonspecific resistance against Pseudomonas aeruginosa after intraperitoneal administration; format: functional; conditions: ip
# In short: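 Myelosuppressed mice got the compound ip on day -1 and were infected iv with P. aeruginosa (Δ12) on day 0 at an LD35 inoculum. Survival was scored over 4 days. ED50 was calculated by Probit analysis with confidence limits. Disaccharides were tested as lysine salts.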
# Mus musculus = test: Survival rate of the nonspecific resistance against Pseudomonas aeruginosa infection after intraperitoneal administration in ten mice; format: functional; set-up: unit: surviving mice (of 10)
# In short: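 Compound (12.5 mg/kg, single dose) given ip to myelosuppressed mice on day -1, then iv infection with P. aeruginosa (Δ12) on day 0 at an LD35 inoculum; 10 mice per group; survival counted after 4-day observation; LPS (S. abortus equi) ip control group.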
compound,measurement,setting,value
CCCCCCCCCCC[C@@H](O)CC(=O)NC1C(CC(=O)O)OC(COC2OC(CO)C(O)C(OC(=O)C[C@H](O)CCCCCCCCCCC)C2NC(=O)C[C@H](O)CCCCCCCCCCC)C(O)C1OC(=O)C[C@H](O)CCCCCCCCCCC (stereo not given in full),LD50,[1],~5.2 mg/kg
same,ED50,Pseudomonas aeruginosa,1.5 mg/kg
same,Survival rate,Mus musculus,10
CCCCCCCCCCCCCC(=O)O[C@H](CCCCCCCCCCC)CC(=O)O[C@H]1[C@H](O)[C@H](CO)O[C@H](CC(=O)O)[C@@H]1NC(=O)C[C@H](O)CCCCCCCCCCC (stereo in doubt; 13a),Survival rate,Mus musculus,4
CCCCCCCCCCC[C@@H](O)CC(=O)NC1C(OP(=O)(O)O)OC(CO)C(O)C1OC(=O)C[C@H](O)CCCCCCCCCCC (stereo not given in full),Survival rate,Mus musculus,0
CCCCCCCCCCCCCC(=O)O[C@H](CCCCCCCCCCC)CC(=O)O[C@H]1[C@H](O)[C@H](CO)O[C@H](CC(=O)O)[C@@H]1NC(=O)C[C@H](O)CCCCCCCCCCC (stereo in doubt; 17b),LD50,[1],0.2 mg/kg
same,ED50,Pseudomonas aeruginosa,1.8 mg/kg
same,Survival rate,Mus musculus,9
CCCCCCCCCCC[C@@H](O)CC(=O)N[C@H]1C(CC(=O)O)OC(CO)C(O)C1OC(=O)C[C@H](O)CCCCCCCCCCC (stereo not given in full),Survival rate,Mus musculus,4
CCCCCCCCCCC[C@@H](O)CC(=O)NC1C(OCC2OC(OP(=O)(O)O)C(NC(=O)C[C@H](O)CCCCCCCCCCC)C(OC(=O)C[C@H](O)CCCCCCCCCCC)C2O)OC(CO)C(O)C1OC(=O)C[C@H](O)CCCCCCCCCCC (stereo not given in full),LD50,[1],3.5 mg/kg
same,ED50,Pseudomonas aeruginosa,3.4 mg/kg
same,Survival rate,Mus musculus,8
CCCCCCCCCCC[C@@H](O)CC(=O)OC1C(O)C(CO)OC(CC(=O)O)[C@@H]1NC(C)=O (stereo not given in full),Survival rate,Mus musculus,1
CCCCCCCCCCC[C@@H](O)CC(=O)NC1C(CC(=O)O)OC(CO)C(OC(=O)C[C@H](O)CCCCCCCCCCC)C1OC(=O)C[C@H](O)CCCCCCCCCCC (stereo not given in full),LD50,[1],1 mg/kg
same,ED50,Pseudomonas aeruginosa,1.1 mg/kg
same,Survival rate,Mus musculus,10
CCCCCCCCCCC[C@@H](O)CC(=O)NC1C(OP(=O)(O)O)OC(CO)C(OC(=O)C[C@H](O)CCCCCCCCCCC)C1OC(=O)C[C@H](O)CCCCCCCCCCC (stereo not given in full),LD50,[1],0.8 mg/kg
same,ED50,Pseudomonas aeruginosa,1.1 mg/kg
same,Survival rate,Mus musculus,10
CCCCCCCCCCCCCC(=O)O[C@H](CCCCCCCCCCC)CC(=O)OC1C(O)C(CO)OC(OP(=O)(O)O)C1NC(=O)C[C@H](O)CCCCCCCCCCC (stereo not given in full),LD50,[1],0.3 mg/kg
same,ED50,Pseudomonas aeruginosa,1.7 mg/kg
same,Survival rate,Mus musculus,9
CCCCCCCCCCCCCC(=O)O[C@H](CCCCCCCCCCC)CC(=O)O[C@H]1[C@H](O)[C@H](CO)O[C@@H](CC(=O)O)[C@@H]1NC(=O)C[C@H](O)CCCCCCCCCCC,Survival rate,Mus musculus,2
CCCCCCCCCCC[C@@H](O)CC(=O)N[C@H]1C(CC(=O)O)OC(CO)C(O)C1O (stereo not given in full),Survival rate,Mus musculus,0
CCCCCCCCCCC[C@@H](O)CC(=O)NC1C(OCC2OC(CC(=O)O)C(NC(C)=O)C(OC(=O)C[C@H](O)CCCCCCCCCCC)C2O)OC(CO)C(O)C1OC(=O)C[C@H](O)CCCCCCCCCCC (stereo not given in full),Survival rate,Mus musculus,7
